Paper PMC10556424 (RSC Advances, 2023)

Key:
[1] = tested on: HBV DNA in HBV-expressed HepG2.2.15 cells; assay: In vitro anti-HBV activity in HepG2.2.15 cell line; format: cell-based; conditions: Hepatitis B virus, HepG2.2.15, 144 h, read-out: % HBV DNA remaining
How it was run: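 HepG2.2.15 cells were seeded at 5 × 10^5 per well in high-glucose DMEM with 10% heat-inactivated FBS, 300 mg L−1 G418, 1% non-essential amino acids and antibiotic–antimycotic, then held overnight at 37 °C, 5% CO2. Compound or 0.5% DMSO was given for 3 days, then renewed for 3 more days. Intracellular HBV DNA was measured by qPCR as % remaining versus vehicle; EC50 came from a 4-parameter nonlinear fit.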

[2] = biological target: CYP2D6 (Homo sapiens, UniProt P10635); assay: CYP450 inhibition in human liver microsomes; format: in vitro ADME; conditions: pooled human liver microsomes, pH 7.4, probe dextromethorphan (2.5 μM)
Chain of CYP2D6 (P10635 whole entry): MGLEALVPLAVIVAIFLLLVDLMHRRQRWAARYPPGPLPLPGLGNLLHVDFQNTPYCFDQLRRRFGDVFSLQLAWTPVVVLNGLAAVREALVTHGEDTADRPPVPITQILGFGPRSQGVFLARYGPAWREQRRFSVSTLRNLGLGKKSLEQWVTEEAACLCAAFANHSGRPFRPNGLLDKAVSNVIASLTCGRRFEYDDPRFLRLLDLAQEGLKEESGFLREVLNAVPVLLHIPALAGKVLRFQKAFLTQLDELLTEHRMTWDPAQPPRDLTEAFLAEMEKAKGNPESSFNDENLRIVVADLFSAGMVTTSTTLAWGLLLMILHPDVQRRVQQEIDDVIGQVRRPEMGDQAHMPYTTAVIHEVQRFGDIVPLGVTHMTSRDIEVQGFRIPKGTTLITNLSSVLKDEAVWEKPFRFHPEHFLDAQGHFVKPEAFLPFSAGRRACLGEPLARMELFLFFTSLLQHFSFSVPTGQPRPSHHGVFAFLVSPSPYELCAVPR
How it was run: (§1)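 Test compound at 10 μM with pooled human liver microsomes (0.2 mg mL−1) and a cocktail of 10 CYP probe substrates. Buffer was 100 mM potassium phosphate, pH 7.4, with 3.3 mM MgCl2, at 37 °C. β-NADPH (1.3 mM) started the reaction. After 10 min, ice-cold 3% formic acid in 5% acetonitrile stopped it. Centrifuged samples went to LC-MS/MS; each metabolite's formation is given as % inhibition versus control.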

[3] = In vitro microsomal stability; format: in vitro ADME; conditions: human liver microsomes, 1 μM, Table 3
How it was run: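 Compound (1 μM) with pooled human liver microsomes (0.4 mg mL−1) in 100 mM potassium phosphate, pH 7.4, with 3.3 mM MgCl2 and 1.3 mM β-NADPH. Organic solvent was ≤1%, at 37 °C. Time-point samples were quenched with ice-cold acetonitrile containing internal standard, centrifuged, and the supernatants analysed by LC-MS/MS. Results are intrinsic clearance.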

[4] = biological target: T1, CYP2A6 (Homo sapiens, UniProt P11509); assay: CYP450 inhibition in human liver microsomes; format: in vitro ADME; conditions: pooled human liver microsomes, pH 7.4, probe coumarin (1.5 μM)
T1 sequence (P11509 1-494): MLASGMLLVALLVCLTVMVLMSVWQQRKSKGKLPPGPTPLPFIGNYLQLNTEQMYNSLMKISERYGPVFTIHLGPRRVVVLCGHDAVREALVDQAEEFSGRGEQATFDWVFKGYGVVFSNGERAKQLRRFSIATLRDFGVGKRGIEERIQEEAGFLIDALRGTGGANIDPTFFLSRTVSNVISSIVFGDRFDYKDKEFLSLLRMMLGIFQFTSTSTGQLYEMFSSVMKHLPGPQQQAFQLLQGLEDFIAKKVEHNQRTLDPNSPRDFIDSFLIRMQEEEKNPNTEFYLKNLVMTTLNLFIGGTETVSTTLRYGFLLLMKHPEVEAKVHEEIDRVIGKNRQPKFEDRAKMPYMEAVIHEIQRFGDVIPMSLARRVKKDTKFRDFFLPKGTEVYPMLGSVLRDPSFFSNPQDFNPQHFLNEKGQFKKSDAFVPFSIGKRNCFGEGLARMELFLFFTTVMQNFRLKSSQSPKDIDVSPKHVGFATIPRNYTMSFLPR
How it was run: as §1

[5] = biological target: T2, CYP2C8 (Homo sapiens, UniProt P10632); assay: CYP450 inhibition in human liver microsomes; format: in vitro ADME; conditions: pooled human liver microsomes, pH 7.4, probe amodiaquine (1 μM)
T2 sequence (P10632 1-490): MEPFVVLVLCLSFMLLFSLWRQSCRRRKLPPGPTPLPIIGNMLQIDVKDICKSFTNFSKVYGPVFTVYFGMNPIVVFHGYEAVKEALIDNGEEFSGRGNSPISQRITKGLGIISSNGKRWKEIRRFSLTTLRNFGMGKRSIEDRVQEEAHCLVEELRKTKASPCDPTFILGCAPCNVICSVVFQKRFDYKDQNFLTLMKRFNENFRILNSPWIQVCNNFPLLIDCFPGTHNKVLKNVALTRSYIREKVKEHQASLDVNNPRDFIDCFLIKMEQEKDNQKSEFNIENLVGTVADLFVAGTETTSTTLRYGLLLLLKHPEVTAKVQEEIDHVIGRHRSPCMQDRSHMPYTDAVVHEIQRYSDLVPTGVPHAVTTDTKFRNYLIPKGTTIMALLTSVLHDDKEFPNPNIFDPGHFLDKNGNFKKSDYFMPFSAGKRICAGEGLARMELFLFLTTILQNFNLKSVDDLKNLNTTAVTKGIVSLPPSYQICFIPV
How it was run: as §1

O=C(Nc1cc(F)c(F)c(F)c1)[C@H]1CCN(C(=O)c2cc3cnccc3[nH]2)C1 [CU04, (S)-1-(1H-Pyrrolo[3,2-c]pyridine-2-carbonyl)-N-(3,4,5-trifluorophenyl)pyrrolidine-3-carboxamide]
activity at 1 µM [1]: 67% | inhibition at 10 min, 10 µM [2]: 82% | CLint [3]: 1.1 μL per min per mg protein | inhibition at 10 min, 10 µM [4]: 57% | inhibition at 10 min, 10 µM [5]: 55%
